Calls of active or inactive are those of the source. No cut-off for these calls is given here.
What follows are compounds tested against T1, Heat shock protein HSP90 (Homo sapiens, UniProt P07900+P08238) (assay: Inhibition of Hsp90 in human SKBR3 cells assessed as interaction with Cy3b-conjugated geldanamycin by FP assay). Details: sk-br-3.
Assay type: cell-based

Which IC50 does the source give for `O=S(=O)(Nc1ccc(O)c(-c2c(O)ccc3ccccc23)c1)c1ccccc1` here?
The IC50 was 4.5 µM.

`Nc1ccc(NS(=O)(=O)c2cc(Cl)ccc2Cl)cc1-c1c(O)ccc2ccccc12` was tested. Which IC50 did it give?
The IC50 was 9.4 µM.

Which IC50 does the source give for `O=S(=O)(Nc1ccc(O)c(-c2c(O)ccc3c2OCO3)c1)c1cc(Cl)ccc1Cl` here?
The IC50 was 1.7 µM.

With `N#Cc1ccccc1S(=O)(=O)Nc1ccc(O)c(-c2c(O)ccc3ccccc23)c1` as the compound, how does the IC50 read?
The IC50 was 4.5 µM.

`COc1cc(O)ccc1S(=O)(=O)Nc1ccc(O)c(-c2c(O)ccc3ccccc23)c1` was tested. Which IC50 did it give?
Its IC50 is 1.3 µM.

`Cc1ccc(S(=O)(=O)Nc2cccc(-c3c(O)ccc4c3OCO4)c2)cc1` was tested. Which IC50 did it give?
The IC50 was 31.3 µM.

How did the IC50 turn out when `N#Cc1cc(S(=O)(=O)Nc2ccc(F)c(-c3c(O)ccc4c3OCO4)c2)ccc1F` was run?
The IC50 was 27 µM.

Which IC50 does the source give for `O=S(=O)(Nc1cccc(-c2c(O)ccc3c2OCO3)c1)c1cc(Cl)ccc1Cl` here?
Its IC50 is 14.5 µM.

`Cc1ccc(S(=O)(=O)Nc2ccc(F)c(-c3c(O)ccc4c3OCO4)c2)cc1` was tested. Which IC50 did it give?
The IC50 was 28 µM.

With `O=[N+]([O-])c1cc(S(=O)(=O)Nc2ccc(F)c(-c3c(O)ccc4c3OCO4)c2)ccc1Cl` as the compound, how does the IC50 read?
Its IC50 is 26 µM.

With `Nc1ccc(NS(=O)(=O)c2ccc(O)cc2O)cc1-c1c(O)ccc2ccccc12` as the compound, how does the IC50 read?
Its IC50 is 9.5 µM.

How did the IC50 turn out when `O=S(=O)(Nc1cccc(-c2c(O)ccc3c2OCO3)c1)c1ccc(F)cc1` was run?
The IC50 was 19.6 µM.

How did the IC50 turn out when `COc1ccc(O)c(O)c1-c1cc(NS(=O)(=O)c2cc(Cl)ccc2Cl)ccc1N` was run?
Its IC50 is 0.55 µM.

`COc1ccc(S(=O)(=O)Nc2ccc(N)c(-c3c(O)ccc4ccccc34)c2)c(OC)c1` was tested. Which IC50 did it give?
Its IC50 is 25 µM.

With `O=S(=O)(Nc1ccc(O)c(-c2c(O)ccc3ccccc23)c1)c1ccc(O)cc1O` as the compound, how does the IC50 read?
The IC50 was 1.8 µM.

With `COc1ccc(S(=O)(=O)Nc2ccc(O)c(-c3c(O)ccc4ccccc34)c2)c(OC)c1` as the compound, how does the IC50 read?
Its IC50 is 2.5 µM.

Which IC50 does the source give for `O=S(=O)(Nc1ccc(O)c(-c2ccccc2O)c1)c1cc(Cl)ccc1Cl` here?
Its IC50 is 19.4 µM.

The compounds below were run against T1, Heat shock protein HSP90 (assay: Inhibition of Hsp90 in human SKBR3 cells assessed as interaction with Cy3b-conjugated geldanamycin upto 50 uM by FP assay). Details: SK-BR-3.
Assay type: cell-based
Method in brief: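 Fluorescence polarization binding assay measuring displacement of fluorescently labeled geldanamycin from the Hsp90 ATP-binding site. Compounds were tested up to a maximum of 50 µM.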

For `O=[N+]([O-])c1cccc(S(=O)(=O)Nc2ccc(F)c(-c3c(O)ccc4c3OCO4)c2)c1`, which Activity is on record?
Its Activity is “inactive”.

With `Nc1ccccc1S(=O)(=O)Nc1ccc(O)c(-c2ccccc2O)c1` as the compound, how does the Activity read?
The Activity was “inactive”.

`O=[N+]([O-])c1ccccc1S(=O)(=O)Nc1ccc(O)c(-c2ccccc2O)c1` was tested. Which Activity did it give?
Its Activity is “inactive”.

Which Activity does the source give for `Nc1cccc(S(=O)(=O)Nc2ccc(F)c(-c3c(O)ccc4c3OCO4)c2)c1` here?
The Activity was “inactive”.

For `COc1ccc2c(c1-c1cc(NS(=O)(=O)c3ccccc3[N+](=O)[O-])ccc1N)OCO2`, which Activity is on record?
The Activity was “inactive”.

How did the Activity turn out when `O=C(O)c1ccc(S(=O)(=O)Nc2ccccc2-c2c(O)ccc3c2OCO3)cc1` was run?
Its Activity is “inactive”.

`COc1ccc2c(c1-c1cc(NS(=O)(=O)c3ccccc3N)ccc1N)OCO2` was tested. Which Activity did it give?
Its Activity is “inactive”.

Which Activity does the source give for `Nc1ccc(NS(=O)(=O)c2ccccc2)cc1-c1c(O)ccc2ccccc12` here?
Its Activity is “inactive”.

For `COc1ccc2c(c1-c1cc(NS(=O)(=O)c3cccc(N)c3)ccc1N)OCO2`, which Activity is on record?
The Activity was “inactive”.

How did the Activity turn out when `COc1ccc(S(=O)(=O)Nc2ccc(O)c(-c3ccccc3O)c2)cc1OC` was run?
The Activity was “inactive”.

`Cc1ccc(S(=O)(=O)Nc2ccc(O)c(-c3ccccc3O)c2)cc1` was tested. Which Activity did it give?
The Activity was “inactive”.

Which Activity does the source give for `O=S(=O)(Nc1ccccc1-c1c(O)ccc2c1OCO2)c1cc(Cl)ccc1Cl` here?
The Activity was “inactive”.

How did the Activity turn out when `Cc1ccc(S(=O)(=O)Nc2ccc(N)c(-c3ccccc3O)c2)cc1` was run?
Its Activity is “inactive”.

`O=S(=O)(Nc1ccc(F)c(-c2c(O)ccc3c2OCO3)c1)c1ccc(F)cc1` was tested. Which Activity did it give?
Its Activity is “inactive”.

How did the Activity turn out when `COc1ccc(S(=O)(=O)Nc2ccc(N)c(-c3c(OC)ccc4c3OCO4)c2)cc1OC` was run?
Its Activity is “inactive”.

For `COc1ccc2c(c1-c1cc(NS(=O)(=O)c3ccc(C)cc3)ccc1N)OCO2`, which Activity is on record?
Its Activity is “inactive”.

How did the Activity turn out when `N#Cc1cc(S(=O)(=O)Nc2cccc(-c3c(O)ccc4c3OCO4)c2)ccc1F` was run?
The Activity was “inactive”.

`O=[N+]([O-])c1ccccc1S(=O)(=O)Nc1ccc(F)c(-c2c(O)ccc3c2OCO3)c1` was tested. Which Activity did it give?
Its Activity is “inactive”.

How did the Activity turn out when `Nc1cccc(S(=O)(=O)Nc2ccc(O)c(-c3ccccc3O)c2)c1` was run?
Its Activity is “inactive”.

For `COc1ccc2c(c1-c1cc(NS(=O)(=O)c3cc(Cl)ccc3Cl)ccc1N)OCO2`, which Activity is on record?
Its Activity is “inactive”.

Which Activity does the source give for `COc1ccc(S(=O)(=O)Nc2ccc(N)c(-c3ccccc3O)c2)cc1OC` here?
Its Activity is “inactive”.

How did the Activity turn out when `COc1ccc2c(c1-c1cc(NS(=O)(=O)c3cccc([N+](=O)[O-])c3)ccc1N)OCO2` was run?
The Activity was “inactive”.

How did the Activity turn out when `Nc1ccccc1S(=O)(=O)Nc1ccc(F)c(-c2c(O)ccc3c2OCO3)c1` was run?
Its Activity is “inactive”.

For `N#Cc1cc(S(=O)(=O)Nc2ccccc2-c2c(O)ccc3c2OCO3)ccc1F`, which Activity is on record?
Its Activity is “inactive”.

For `O=C(O)c1cccc(S(=O)(=O)Nc2ccc(F)c(-c3c(O)ccc4c3OCO4)c2)c1`, which Activity is on record?
Its Activity is “inactive”.

With `Nc1ccc(NS(=O)(=O)c2cc(Cl)ccc2Cl)cc1-c1ccccc1O` as the compound, how does the Activity read?
The Activity was “inactive”.

How did the Activity turn out when `O=[N+]([O-])c1cccc(S(=O)(=O)Nc2ccc(O)c(-c3ccccc3O)c2)c1` was run?
The Activity was “inactive”.

These compounds were tested on SK-BR-3 (assay: cells). Details: Homo sapiens, SK-BR-3, 72 h.

How did the IC50 turn out when `O=S(=O)(Nc1ccc(O)c(-c2c(O)ccc3c2OCO3)c1)c1cc(Cl)ccc1Cl` was run?
Its IC50 is 4.4 µM.

For `O=S(=O)(Nc1ccc(O)c(-c2c(O)ccc3ccccc23)c1)c1cc(Cl)ccc1Cl`, which IC50 is on record?
The IC50 was 6 µM.

How did the IC50 turn out when `COc1ccc(O)c(O)c1-c1cc(NS(=O)(=O)c2cc(Cl)ccc2Cl)ccc1N` was run?
Its IC50 is 6 µM.

`O=S(=O)(Nc1ccc(O)c(-c2c(O)ccc3ccccc23)c1)c1ccc(O)cc1O` was tested. Which IC50 did it give?
The IC50 was greater than 50 µM.

The compounds below were run against T1, Heat shock protein HSP90 (assay: Inhibition of Hsp90 in human SKBR3 cells assessed as Her2 degradation after 24 hrs by Western blot). Details: sk-br-3.
Assay type: cell-based

With `COc1ccc(O)c(O)c1-c1cc(NS(=O)(=O)c2cc(Cl)ccc2Cl)ccc1N` as the compound, how does the IC50 read?
The IC50 was 20 µM.

Source: ChEMBL document CHEMBL1144185, “Synthesis and SAR study of N-(4-hydroxy-3-(2-hydroxynaphthalene-1-yl)phenyl)-arylsulfonamides: heat shock protein 90 (Hsp90) inhibitors with submicromolar activity in an in vitro assay” (Bioorg Med Chem Lett, 2008)
